Source: PubChem BioAssay
Apaf1 inhib: inhibitors of human Apaf-1 apoptosome | O14727 | reconstituted apoptosome caspase-3 activity, DEVD-Rh110 fluorescence | inhibition, % at 20 µM | actives 0.71% (n = 330,000) | AID 489030; active = inhibition of at least 40% at 20 µM
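System – cell-free apoptosome with Apaf-1, procaspase-3 and caspase-9 · Buffer or medium – pH 7.5 Hepes buffer with CHAPS, BSA, DTT · Also added – cytochrome c with DEVD-Rh110 · Times – 30 min compound preincubation, 50 min activation, room temperature · Technique – Rh110 fluorescence intensity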
TDP2 absorb: TDP2 (human) inhibition, absorbance primary screen | actives 0.34% (n = 370,000) | AID 720702 | recombinant TDP2, T5PNP hydrolysis, p-nitrophenol absorbance 415 nm | inhibition, % at 12.8 µM;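 active = inhibition above the mean of all tested compounds plus 3 SD, set per campaign, cut at about 25% in these data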
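test system = human TDP2 enzyme | input = TDP2 enzyme at 120 nM final | medium = 50 mM Tris-HCl pH 7.5 with Mg2+, KCl, DTT, BSA | also added = T5PNP substrate, 5 mM | times = 2 h at 37 °C | technique = epi absorbance | benchmarks = high control without enzyme, low control DMSO plus TDP2 | replication = each compound tested once, singlicate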
PAFAH2 inh: inhibitors of human PAFAH2 | Q99487 | recombinant PAFAH2, FP-rhodamine activity probe, fluorescence polarization | actives 0.99% (n = 340,000) | AID 492956 | inhibition, % at 3.39 µM;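 active = inhibition above the mean over all tested compounds plus 3 SD, cut at about 30% in these data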;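 also: inhibitors block probe labeling of enzyme so polarization drops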
PAFAH1B3 FP inh: blocks human PAF acetylhydrolase 1B catalytic subunit 3; Q15102; recombinant PAFAH1B3, FP-rhodamine probe, fluorescence polarization; inhibition, % at 3.39 µM; actives 0.28% (n = 340,000); AID 492972;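 active = inhibition above the screen-wide average of all tested compounds plus 3 SD, cut at about 25% in these data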
PAFAH1B2 inh: inhibitors of human PAFAH1B2. inhibition, % at 3.39 µM. AID 492953. recombinant PAFAH1B2, FP-rhodamine activity probe, fluorescence polarization. actives 1.2% (n = 340,000). P68402;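 active = inhibition above the mean of all tested compounds plus 3 SD, cut at about 24% in these data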
PAFAH1B3 confirm: PAFAH1B3 (human) inhibition, confirmed; actives 30% (n = 390); shares compounds with PAFAH1B3 FP inh; AID 493032; recombinant PAFAH1B3, FP-Rh activity-based probe, fluorescence polarization; inhibition, % at 3.39 µM;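 active = average inhibition over triplicate runs above the hit cutoff set in the earlier primary screen, cut at about 25% in these data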
Of the large screens only hits and unclear results are named; the others gave an inactive call (follow-up assays come after a bar, where shown). In the library only some 2.3% were active in any assay of this set; here they are far more common.

CC(C)(C)c1ccc(NC(=O)COC(=O)c2ccc([N+](=O)[O-])s2)cc1	PAFAH1B3 FP inh 38 (no result: Apaf1 inhib) | PAFAH1B3 confirm inactive
OCC#Cc1ncc(C(F)(F)F)cc1Cl	PAFAH1B3 FP inh 28 | PAFAH1B3 confirm inactive
COC(=O)[C@]12C[C@H](CC(=O)N3CCOCC3)C(=O)N(Cc3ccc(Cl)cc3Cl)C1=C[C@H](C(C)(C)C)O[C@@H]2C	none (no result: Apaf1 inhib, PAFAH2 inh, PAFAH1B3 FP inh, PAFAH1B2 inh)
CCCc1cc(=O)[nH]c(Nc2ccc(N3CCCCC3)cc2)n1	none
COc1cc(OC)cc(C(C)c2ccc(-c3ccccc3)cc2)c1 (stereo unspecified)	none (no result: Apaf1 inhib, PAFAH2 inh, PAFAH1B3 FP inh, PAFAH1B2 inh)
NNc1nccc(Nc2ccccc2C(=O)O)n1	PAFAH1B3 FP inh 28 | PAFAH1B3 confirm inactive
N#CC(C#N)=C1C=C2C=C(N3CCOCC3)CCC2CC1 (stereo unspecified)	PAFAH1B3 FP inh 34.0 (no result: Apaf1 inhib) | PAFAH1B3 confirm inactive
O=C(O)c1cccc2c1C(=O)c1ccccc1C2=O	none
CCCCC(Sc1nc(N)c(NC(=O)c2ccc(OCC)cc2)c(=O)[nH]1)C(=O)O (stereo unspecified)	none
O=[N+]([O-])c1ccc2c(c1)ncn2-c1ccccc1	none (no result: Apaf1 inhib)
N#Cc1cccc(C(=O)OCC(=O)NCc2ccco2)c1	none
COC(=O)[C@]12C[C@H](CC(=O)NCC34CC5CC(CC(C5)C3)C4)C(=O)N(Cc3ccccc3)C1=C[C@H](C1CCCC1)O[C@@H]2C	none (no result: Apaf1 inhib, PAFAH2 inh, PAFAH1B3 FP inh, PAFAH1B2 inh)
COc1cc(C(=O)NCC(=O)NC(C)c2ccc(-n3ccnc3)cc2)cc(OC)c1OC (stereo unspecified)	none
COc1cc(C(=O)N/N=C/c2ccc3c(c2)c2ccccc2n3C)ccc1O	PAFAH1B3 FP inh 40.9 | PAFAH1B3 confirm inactive
C[C@H](CO)N1C[C@H](C)[C@H](CN(C)C(=O)Nc2cccc3ccccc23)Oc2ncc(Br)cc2C1=O	none (no result: Apaf1 inhib, PAFAH2 inh, PAFAH1B3 FP inh, PAFAH1B2 inh)
NC(=O)[C@H](Cc1cc2ccccc2s1)NC(=O)[C@@H]1CC2(CC(c3cccc(NC(=O)[C@@H]4CCC(=O)N4)c3)=NO2)CN1C(=O)/C=C/Sc1ccccc1 (stereo partly specified)	none
COc1cc(CN2CCN(Cc3ccc(SC)cc3)CC2)cc(OC)c1O	none
COCC(=O)OC1CCn2c1nc1c2C(=O)C(C)=C(NC(C)=O)C1=O (stereo unspecified)	TDP2 absorb 89, PAFAH1B3 FP inh 69 (no result: Apaf1 inhib) | PAFAH1B3 confirm 55
Cc1cccc(-n2c3nc(=O)[nH]c(=O)c-3cc3c(C)nn(-c4ccccc4)c32)c1C	none
O=C(COC(=O)c1ccc(F)c(S(=O)(=O)N2CCOCC2)c1)NC1CC1	none
O=C(O)c1ccc(NC2=C(Cl)C(=O)c3ccccc3C2=O)cc1	PAFAH1B3 FP inh 33 | PAFAH1B3 confirm inactive
O=C(C(=O)N1CCC(CNS(=O)(=O)c2ccccc2OC(F)(F)F)CC1)c1cccs1	none (no result: Apaf1 inhib, PAFAH2 inh, PAFAH1B3 FP inh, PAFAH1B2 inh)
O=C(CSc1ncc(S(=O)(=O)c2ccccc2)c(=O)[nH]1)Nc1ccccc1Cl	PAFAH1B3 FP inh 56.3 | PAFAH1B3 confirm 50.8
COC[C@@H]1CCCN1c1ccc2c(c1)O[C@@H]1CCN(C1)S2(=O)=O	none (no result: Apaf1 inhib, PAFAH2 inh, PAFAH1B3 FP inh, PAFAH1B2 inh)
O=C(O)c1ccccc1Nc1ccc([N+](=O)[O-])cc1C(=O)O	PAFAH1B3 FP inh 43.1 | PAFAH1B3 confirm inactive
C[C@@]12CCC=C[C@H]1[C@H](c1ccc3ccccc3c1)N(Cc1ccccc1)C2=O	none
CC12CCC3C(=CCc4cc(O)ccc43)C1CC(=NO)C2O (stereo unspecified)	none (no result: Apaf1 inhib)
O=C(C[C@H]1C/C=C\C[C@H](Cc2ccc(F)cc2)C(=O)OC[C@@H]2CCCN2C1=O)N[C@H](CO)Cc1ccccc1	none
Cc1cccc(C(=O)N[C@H]2CC[C@@]34CCCN3C(=O)CCC[C@H]4[C@H]2C)c1	none (no result: Apaf1 inhib, PAFAH2 inh, PAFAH1B3 FP inh, PAFAH1B2 inh)
O=C(N=C1N(CC2CC2)CC2(C=C3CCCCC3n3c(=O)n(-c4ccccc4)c(=O)n32)N1C(=O)OCc1ccccc1)c1ccccc1 (stereo unspecified)	none (no result: Apaf1 inhib, PAFAH2 inh, PAFAH1B3 FP inh, PAFAH1B2 inh)
COC(=O)[C@]12C[C@H](CC(=O)NCCCCc3ccccc3)C(=O)N(CCc3ccc(OC)c(OC)c3)C1=C[C@H](COCc1ccccc1)O[C@@H]2C	none (no result: Apaf1 inhib, PAFAH2 inh, PAFAH1B3 FP inh, PAFAH1B2 inh)
CCOC(=O)c1ccccc1N1C(=O)CSC1=S	PAFAH1B3 FP inh 38.0 | PAFAH1B3 confirm 37.9
Cc1ccccc1C1CCC2(CC1)CCN(CC[C@@H](O)c1ccccc1)C2=O (stereo partly specified)	none (no result: Apaf1 inhib, PAFAH2 inh, PAFAH1B3 FP inh, PAFAH1B2 inh)
COc1ccc(Cn2c(O)c(/C=N/NC(=O)c3cccnc3)c3ccccc3c2=O)cc1	PAFAH1B3 FP inh 25.7 (no result: Apaf1 inhib) | PAFAH1B3 confirm inactive
O=C(COC(=O)c1ccc2ccccc2n1)NCc1ccccc1	PAFAH1B3 FP inh 47.1 | PAFAH1B3 confirm inactive
O=C(O)[C@@H]1[C@H]2C[C@H]3c4[nH]c5ccccc5c4CCN3C[C@@H]2CC[C@@H]1O	PAFAH1B3 FP inh 27.8 | PAFAH1B3 confirm inactive
O=C1C(Cl)=C(Nc2ccccc2)C(=O)c2ccccc21	PAFAH1B3 FP inh 26 (no result: Apaf1 inhib) | PAFAH1B3 confirm inactive
